Calls of active or inactive are those of the source. The calls are words filed in the database; no cut-off is given here.

What is called IC50 is the concentration that gives 50% inhibition. A lower IC50 goes with inhibition by little substance.

Assay [1] has as its system HCCLM3. Briefly: Antimigratory activity against human HCCLM3 cells at 50 uM after 48 hrs by wound healing assay. The class given is functional, cell-based. The essentials:
(§1)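 Near-confluent monolayers (1.5×10^5 cells per well, RPMI-1640 with 10% FBS) were scratched with a pipette tip and washed twice with serum-free medium. They were then exposed for 48 h to analogue in fresh FBS-containing medium, with DMSO medium as control. Wounds were photographed, and migration was expressed as % of 0 h (wound width at endpoint/width at 0 h). Done in triplicate.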

Assay [2] has as its system B16. Briefly: Antimigratory activity against mouse B16 cells at 6.25 to 12.5 uM after 48 hrs by wound healing assay. The class given is functional, cell-based. The essentials: as §1
Assay [3] concerns K562. The experiment in a line: Antiproliferative activity against human K562 cells after 48 hrs by MTT assay. The class given is functional, cell-based. Conditions: K562, 48 h. In outline:
(§2)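 Cells were seeded at 8×10^3 per well in RPMI-1640 with 10% heat-inactivated FBS. They were treated for 48 h at 37 °C, 5% CO2 with 20, 200, 400 or 1000 μM analogue, or DMSO vehicle. MTT (5 mg/mL solution) was added for 4 h, and absorbance was read at 570 nm. Viability was taken relative to vehicle control, as means ± SD of three independent experiments.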
For orientation: Tetrazolium dyes change colour on reduction, which living cells bring about.

Assay [4] concerns HCT-116. Briefly: Antiproliferative activity against human HCT116 cells after 48 hrs by MTT assay. The format is functional, cell-based. As to conditions: HCT-116, 48 h. In outline:
as §2

Assay [5] concerns B16-F10. The experiment in a line: Antimigratory activity against mouse B16F10 cells at 6.25 to 12.5 uM after 12 hrs by wound healing assay.

As for `CCCCCCCCCCCCC/C=C/[C@@H](O)[C@@H](N)CO[C@H]1O[C@H](CO[C@]2(C(=O)O)C[C@H](O)[C@@H](NC(C)=O)[C@H]([C@H](O)[C@H](O)CO)O2)[C@@H](O)[C@H](O)[C@@H]1O`, the result in assay [1], in assay [2] and in assay [5] was Active. Also, the figures for the 50% inhibitory concentration (IC50) in assay [3] and in assay [4] were 148 µM and 182 µM, respectively.

As to `CCCCCCCCCCCCC/C=C/[C@@H](O)[C@H](CO[C@H]1O[C@H](CO[C@]2(C(=O)O)C[C@H](O)[C@@H](NC(C)=O)[C@H]([C@H](O)[C@H](O)CO)O2)[C@@H](O)[C@H](O)[C@@H]1O)NC(=O)CCCCCCCCCCCCCCCCC`, the outcome in assay [1] was inactive. For the same compound, the outcome in assay [2] and in assay [5] was Active. The figures for the IC50 in assay [3] and in assay [4] were 160 µM and 64.2 µM, respectively.

`CCCCCCCCCCCCC/C=C/[C@@H](O)[C@H](CO[C@@H]1O[C@H](CO[C@]2(C(=O)O)C[C@H](O)[C@@H](NC(C)=O)[C@H]([C@H](O)[C@H](O)CO)O2)[C@H](O)[C@H](O)[C@H]1O)NC(=O)CCCCCCCCCCCCCCCCC`: the outcome in assay [1] was inactive. In addition, the outcome in assay [2] and in assay [5] was Active. The IC50 is 396 µM in assay [3] and 86.2 µM in assay [4].

Consider `CCCCCCCCCCCCC/C=C/[C@@H](O)[C@@H](N)CO[C@@H]1O[C@H](CO[C@]2(C(=O)O)C[C@H](O)[C@@H](NC(C)=O)[C@H]([C@H](O)[C@H](O)CO)O2)[C@H](O)[C@H](O)[C@H]1O`, for which the outcome in assay [1], in assay [2] and in assay [5] was Active. Besides, the concentration for half-maximal inhibition (IC50) in assay [3] stood at 206 µM; in assay [4] it was 130 µM.

Source of the values: ChEMBL document CHEMBL4480389, “Chemoenzymatically synthesized ganglioside GM3 analogues with inhibitory effects on tumor cell growth and migration” (Eur J Med Chem, 2019).
